The subject of assay [1] is A549. Kind of assay: Induction of apoptosis in human A549 cells assessed as necrotic cells at 1 nM after 24 hrs by annexin V-FITC/propidium iodide staining-based flow cytometric method (reference value: 0.03%). The class given is functional.
The test system of assay [2] is A549. Description: Induction of apoptosis in human A549 cells assessed as necrotic cells at 1 nM after 48 hrs by annexin V-FITC/propidium iodide staining-based flow cytometric method (reference value: 0.01%). The class given is functional. In general terms: A flow cytometer gives signals particle by particle.
Assay [3] has as its system A2780. Description: Cytotoxicity against human A2780 cells assessed as cell viability after 48 hrs by MTT assay. The class given is functional, cell-based. The following applies: A2780, 48 h. In short, it runs like this:
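Cancer cell lines treated with compound for 48 h, and viability read by MTT assay. IC50 given as mean ± SD from at least three independent experiments.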
(In general: Tetrazolium assays rely on reduction of a dye to a coloured formazan, in cell work by metabolically active cells.)

Assay [4] deals with A549. Kind of assay: Disruption of mitochondrial membrane potential in human A549 cells assessed as red fluorescence intensity at 1 nM after 24 hrs by JC1 staining-based flow cytometric method (reference value: 99.2%). The class given is functional.
Assay [5] has as its system A549. Description: Induction of apoptosis in human A549 cells assessed as viable cells at 1 nM after 48 hrs by annexin V-FITC/propidium iodide staining-based flow cytometric method (reference value: 98.1%). It counts as functional. To be noted: A549, 48 h, read-out: Activity. In short, it runs like this: (§1)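 A549 cells exposed 24 h or 48 h at indicated concentrations, then trypsinized, harvested and stained with Annexin V-FITC and PI; flow cytometry quadrants scored as necrotic (upper left), late apoptotic (upper right), live (bottom left) and early apoptotic (bottom right). Five independent experiments, representative shown.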

The test system of assay [6] is A2780. Description: Resistance index, ratio of IC50 for human A2780/TAX cells to IC50 for human A2780 cells. It counts as functional.
Assay [7] can be described thus: Cytotoxicity against human MCF7/DX cells assessed as growth inhibition after 48 hrs by MTT assay. The class given is functional, cell-based. In outline: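 Drug-resistant lines were tested by a 48 h MTT viability assay. IC50 was derived from dose-response curves and reported as mean ± SE of at least three independent experiments.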
For assay [8], the system named is A549. Kind of assay: Induction of apoptosis in human A549 cells assessed as viable cells at 3 nM after 24 hrs by annexin V-FITC/propidium iodide staining-based flow cytometric method (reference value: 98.9%). The class given is functional. The following applies: A549, 24 h, read-out: Activity. In outline:
as §1

Another assay has as its target Tubulin (Sus scrofa) (UniProt P02554+P02550). Description: Inhibition of [3H]-colchicine binding to porcine brain tubulin at 1 uM relative to control. In short, it runs like this: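 Competition with [3H]colchicine at 5 μM; test agents at 5 or 1 μM. Mean ± SD of at least three independent experiments.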
Assay [9] relates to A549. Description: Disruption of mitochondrial membrane potential in human A549 cells assessed as green fluorescence intensity at 10 nM after 24 hrs by JC1 staining-based flow cytometric method (reference value: 0.02%). The class given is functional.
The test system of assay [10] is A549. Kind of assay: Induction of apoptosis in human A549 cells assessed as early apoptotic cells at 3 nM after 24 hrs by annexin V-FITC/propidium iodide staining-based flow cytometric method (reference value: 1.07%). It counts as functional.
Assay [11] relates to A549. Kind of assay: Resistance index, ratio of IC50 for human A549/CDDP cells to IC50 for human A549 cells. It counts as functional.

Tubulin (Sus scrofa), sequence (P02550 whole entry, looked up): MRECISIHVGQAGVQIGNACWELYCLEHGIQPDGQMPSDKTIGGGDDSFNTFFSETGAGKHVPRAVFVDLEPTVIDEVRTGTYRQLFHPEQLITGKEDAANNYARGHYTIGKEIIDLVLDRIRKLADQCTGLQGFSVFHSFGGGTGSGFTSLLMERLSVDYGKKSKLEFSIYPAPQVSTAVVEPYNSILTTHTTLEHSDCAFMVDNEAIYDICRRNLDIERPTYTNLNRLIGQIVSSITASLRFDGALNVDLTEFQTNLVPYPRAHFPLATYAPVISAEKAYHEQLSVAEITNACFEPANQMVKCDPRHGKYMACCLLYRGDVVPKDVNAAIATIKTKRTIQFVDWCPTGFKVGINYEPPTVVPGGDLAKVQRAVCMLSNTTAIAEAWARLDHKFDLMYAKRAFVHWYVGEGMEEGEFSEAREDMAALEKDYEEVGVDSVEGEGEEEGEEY
Tubulin (Sus scrofa), sequence (P02554 whole entry, looked up): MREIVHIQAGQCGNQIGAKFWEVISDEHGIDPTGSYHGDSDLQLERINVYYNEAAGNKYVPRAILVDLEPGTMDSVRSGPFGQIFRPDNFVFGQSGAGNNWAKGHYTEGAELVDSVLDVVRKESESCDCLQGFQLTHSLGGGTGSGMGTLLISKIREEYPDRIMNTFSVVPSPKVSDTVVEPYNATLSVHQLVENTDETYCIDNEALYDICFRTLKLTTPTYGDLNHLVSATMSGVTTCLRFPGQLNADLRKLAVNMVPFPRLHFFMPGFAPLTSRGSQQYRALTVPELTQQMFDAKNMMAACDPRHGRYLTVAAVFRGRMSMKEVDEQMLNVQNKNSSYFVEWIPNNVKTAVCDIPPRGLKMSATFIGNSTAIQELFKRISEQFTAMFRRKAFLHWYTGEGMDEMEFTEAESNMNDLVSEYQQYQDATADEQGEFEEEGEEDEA

Take `COc1ccc2c(/C=C(\C)C(=O)c3cc(OC)c(OC)c(OC)c3)c[nH]c2c1`: the Activity with A549 [1] was determined as 1.45%; in the assay with A549 [2], 1.52%; in the assay with A549 [4], 97.2%; with A549 [9], 57.2%; with A549 [10] it was 28.6%. The values for the half-inhibitory concentration (IC50) (with A2780 [3]; in assay [7]) were 8 nM and 9 nM, respectively. Moreover, the viability at 0.001 µM with A549 [5] worked out at 66.8%. In addition, the “Ratio IC50” value was 12.4 in the assay on A2780 [6] and 1.33 in the assay with A549 [11]. In the assay with A549 [8], the viability at 0.003 µM is 69.7%. On Tubulin (Sus scrofa), this compound yielded an inhibition of 82%.

As usually defined, the IC50 is the concentration needed to halve the response being measured. One may read the inhibition as the percentage by which the read-out fell short of the control.

Values taken from ChEMBL document CHEMBL3817728, “Synthesis, Evaluation, and Mechanism Study of Novel Indole-Chalcone Derivatives Exerting Effective Antitumor Activity Through Microtubule Destabilization in Vitro and in Vivo” (J Med Chem, 2016).
